This note sets out measurements from ChEMBL document CHEMBL1123624, “Prodrugs of L-cysteine as protective agents against acetaminophen-induced hepatotoxicity. 2-(Polyhydroxyalkyl)- and 2-(polyacetoxyalkyl)thiazolidine-4(R)-carboxylic acids” (1987).

Assay [1] is filed under the species Mus musculus. In words: Number of mice with necrosis was measured for compound along with acetaminophen showing necrosis rating of 4+ was reported. In kind it is functional.
Assay [2] is filed under the species Mus musculus. Briefly: Number of mice with necrosis was measured for compound along with acetaminophen showing necrosis rating of 0 was reported. The format is functional.
The species entered for assay [3] is Mus musculus. In words: Number of mice with necrosis was measured for compound along with acetaminophen showing necrosis rating of 1+ was reported. The format is functional.
The species entered for assay [4] is Mus musculus. In words: Number of mice with necrosis was measured for compound along with acetaminophen showing necrosis rating of 2+ was reported. In kind it is functional.
The species entered for assay [5] is Mus musculus. In words: Number of mice with necrosis was measured for compound along with acetaminophen showing necrosis rating of 3+ was reported. The format is functional.
For assay [6], the species on record is Mus musculus. In words: No of mice protected out of 10 against acetaminophen-induced Hepatotoxicity after 48 h. The format is functional. In short, it runs like this:
(§1)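 Male Swiss-Webster mice (19–31 g) were fasted overnight with water available. They received acetaminophen 750 mg/kg (4.97 mmol/kg) ip and then, 30 min later, prodrug 2.45 mmol/kg ip. The prodrug was given in sterile water, sterile 0.1 N NaHCO3, or as a slurry in 2% CMC. Food was then restored, and animals were checked at 12, 24 and 48 h. Survivors were counted at 48 h.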

Assay [7] is filed under the species Mus musculus. In words: Percentage survival of mice after 48 hr. Set-up: concentration or dose not given beside the values. In kind it is functional. Put shortly:
as §1

The species entered for assay [8] is Rattus norvegicus. Briefly: Inhibitory effect on GSH elevation elicited by compound in rat hepatocytes in the presence of buthionine sulfoximine (BSO) (0.2 mM). In kind it is functional, Hepatocyte. In short, it runs like this: (§2)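 Primary rat hepatocytes pre-exposed to buthionine sulfoximine (0.20 mM) before 4 h incubation with prodrug (1.0 mM). Total GSH (GSH + GSSG) after PBS rinse and 5% sulfosalicylic acid deproteinization, by modified DTNB–glutathione reductase recycling (ΔOD 412 nm/min). Reported as nmol/10^6 cells ± SE and relative to untreated controls.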

Assay [9] is filed under the species Rattus norvegicus. Briefly: GSH level related to controls. In kind it is functional. Put shortly:
(§3)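 Primary rat hepatocyte cultures exposed to prodrug for 4 h; medium aspirated, cells rinsed with cold PBS, deproteinized with 5% sulfosalicylic acid. Total GSH (GSH + GSSG) measured by modified DTNB–glutathione reductase recycling, from cycling rate (ΔOD 412 nm/min); expressed as nmol/10^6 cells ± SE and relative to untreated controls.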

The species named for assay [10] is Rattus norvegicus. In words: GSH level related to controls in the presence of buthionine sulfoximine (BSO) (0.2 mM). In kind it is functional. In short, it runs like this:
as §2

For assay [11], the species on record is Rattus norvegicus. In words: In vitro increased GSH content of rat hepatocytes when incubated with compound after 4 hr at 1.0 mM concentration. In kind it is functional, Hepatocyte. Put shortly: as §3
The species named for assay [12] is Mus musculus. Briefly: No of mice protected out of 12 against acetaminophen-induced Hepatotoxicity after 48 h. The format is functional. Put shortly:
as §1

The species named for assay [13] is Mus musculus. Briefly: Number of mice with necrosis was measured for compound along with acetaminophen and number of animals showing necrosis rating of 0 was reported. In kind it is functional.
Assay [14] is filed under the species Mus musculus. In words: Number of mice with necrosis was measured for compound along with acetaminophen and number of animals showing necrosis rating of 1+ was reported. The format is functional.
The species named for assay [15] is Mus musculus. In words: Number of mice with necrosis was measured for compound along with acetaminophen and number of animals showing necrosis rating of 2+ was reported. The format is functional.
The species entered for assay [16] is Mus musculus. Briefly: Number of mice with necrosis was measured for compound along with acetaminophen and number of animals showing necrosis rating of 3+ was reported. The format is functional.
The species entered for assay [17] is Mus musculus. Briefly: Number of mice with necrosis was measured for compound along with acetaminophen and number of animals showing necrosis rating of 4+ was reported. The format is functional.
Assay [18] is filed under the species Mus musculus. Briefly: Protection of mice against acetaminophen-induced Hepatotoxicity. In kind it is functional. In short, it runs like this: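 Fasted male Swiss-Webster mice (19–31 g) were given acetaminophen 750 mg/kg ip, then prodrug 2.45 mmol/kg ip 30 min later. Outcomes were 48-h survival plus histology. Central-lobe liver sections came from animals found dead at 12/24/48 h or killed at 48 h. Sections were formalin-fixed and H&E-stained. Necrosis was rated blind using Mitchell's scale.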

For assay [19], the species on record is Rattus norvegicus. In words: In vitro increased GSH content of rat hepatocytes when incubated with compound after 4 hr at 2.5 mM concentration. In kind it is functional, Hepatocyte. In short, it runs like this: as §3

Each structure is given as a SMILES string.

In the case of `O=C(O)[C@@H]1CSC(C(O)C(O)C(O)C(O)CO)N1` (stereo in doubt; 1f), the No. of animals is listed as 4 in the assay filed under Mus musculus [1]; 1 in the assay listed under Mus musculus [2]; 3 in the assay filed under Mus musculus [3]; 2 in the assay listed under Mus musculus [4]; 0 in the assay filed under Mus musculus [5]. Moreover, the No. of survivors in the assay listed under Mus musculus [6] came out at 6. The same compound gave a Survival in the assay listed under Mus musculus [7] of 60%. Also, the “[GSH]” value in the assay filed under Rattus norvegicus [8] came out at 23.2 nmol/10^6 cells; in the assay filed under Rattus norvegicus [11], 58 nmol/10^6 cells. Also, the GSH level in the assay filed under Rattus norvegicus [9] stood at 1.6; in the assay filed under Rattus norvegicus [10], 0.7.
On to `CC(=O)Nc1ccc(O)cc1` [ACETAMINOPHEN], for which the No. of animals in the assay filed under Mus musculus [1] came out at 11; in the assay listed under Mus musculus [2] it was 0; in the assay filed under Mus musculus [3], 0; in the assay filed under Mus musculus [4], 1; in the assay filed under Mus musculus [5], 0. In the assay listed under Mus musculus [12], this compound displayed a No. of survivors of 2. This compound had a Survival in the assay listed under Mus musculus [7] of 17%.
With `O=C(O)[C@@H]1CSC(C(O)C(O)C(O)CO)N1` (stereo in doubt; 1b), the results for the No. of animals in the assay listed under Mus musculus [1], in the assay filed under Mus musculus [3] and in the assay filed under Mus musculus [4] were 7, 1 and 2, respectively. The compound further came in with a No. of survivors in the assay filed under Mus musculus [6] of 4. In the assay filed under Mus musculus [7], this compound yielded a Survival of 40%. For the same compound, the entries for the “[GSH]” value in the assay listed under Rattus norvegicus [8] and in the assay filed under Rattus norvegicus [11] were 19.5 nmol/10^6 cells and 42.9 nmol/10^6 cells, respectively. The compound further yielded a GSH level in the assay listed under Rattus norvegicus [9] of 1.2.
On to `O=C(O)[C@@H]1CSC(C(O)C(O)C(O)C(O)CO)N1` (stereo in doubt; 1h), for which the No. of animals in the assay listed under Mus musculus [1] came to 6; in the assay listed under Mus musculus [2], 3; in the assay listed under Mus musculus [3], 0; in the assay filed under Mus musculus [4], 1. The compound also showed a No. of survivors in the assay filed under Mus musculus [6] of 4. Further, in the assay listed under Mus musculus [7], the Survival was 40%. Moreover, the “[GSH]” value is listed as 18.9 nmol/10^6 cells in the assay filed under Rattus norvegicus [8] and 57.8 nmol/10^6 cells in the assay filed under Rattus norvegicus [11]. Besides, in the assay listed under Rattus norvegicus [10], the GSH level turned out to be 0.5.
For `CC(=O)N[C@@H](CS)C(=O)O` [ACETYLCYSTEINE], the No. of animals is 13 in the assay listed under Mus musculus [13]; 3 in the assay listed under Mus musculus [14]; 0 in the assay listed under Mus musculus [15]; 1 in the assay listed under Mus musculus [16]; 1 in the assay filed under Mus musculus [17]. The values for the Survival in the assay listed under Mus musculus [18] and in the assay filed under Mus musculus [7] were 17% and 94%, respectively. Further, the “[GSH]” value in the assay listed under Rattus norvegicus [19] is listed as 45.8 nM (10e6*cells)-1.
Take `O=C(O)[C@@H]1CSC(C(O)C(O)C(O)C(O)CO)N1` (stereo in doubt; 1g): the No. of animals in the assay listed under Mus musculus [1] was 7; in the assay filed under Mus musculus [2] it was 0; in the assay listed under Mus musculus [3] it was 2; in the assay listed under Mus musculus [4], 0; in the assay filed under Mus musculus [5] it was 1. Further, the No. of survivors in the assay listed under Mus musculus [6] came out at 3. In the assay filed under Mus musculus [7], the Survival came to 30%. Moreover, the “[GSH]” value in the assay filed under Rattus norvegicus [8] is 25.4 nmol/10^6 cells; in the assay listed under Rattus norvegicus [11], 75.2 nmol/10^6 cells. Besides, the GSH level in the assay filed under Rattus norvegicus [9] is given as 2.1.
For the compound `O=C(O)[C@@H]1CSC(C(O)C(O)C(O)CO)N1` (stereo in doubt; 1d), the No. of animals came to 0 in the assay filed under Mus musculus [1]; 4 in the assay filed under Mus musculus [2]; 2 in the assay listed under Mus musculus [3]; 6 in the assay listed under Mus musculus [4]; 0 in the assay filed under Mus musculus [5]. The compound also returned a No. of survivors in the assay listed under Mus musculus [12] of 12. The Survival in the assay filed under Mus musculus [7] was determined as 100%. Moreover, the “[GSH]” value in the assay filed under Rattus norvegicus [8] stood at 16.2 nmol/10^6 cells; in the assay listed under Rattus norvegicus [11], 61.2 nmol/10^6 cells. The GSH level came out at 1.7 in the assay listed under Rattus norvegicus [9] and 0.5 in the assay listed under Rattus norvegicus [10].
For `O=C(O)[C@@H]1CSC(C(O)CO)N1` (some centres undefined), the No. of animals in the assay filed under Mus musculus [1] is on record as 7; in the assay filed under Mus musculus [2], 0; in the assay listed under Mus musculus [3], 0; in the assay listed under Mus musculus [4], 1; in the assay listed under Mus musculus [5] it was 2. Besides, the No. of survivors in the assay listed under Mus musculus [6] stood at 3. The Survival in the assay listed under Mus musculus [7] is listed as 30%. The “[GSH]” value in the assay filed under Rattus norvegicus [8] came out at 18.3 nmol/10^6 cells; in the assay listed under Rattus norvegicus [11] it was 46.1 nmol/10^6 cells. Further, the GSH level was found to be 1.3 in the assay listed under Rattus norvegicus [9] and 0.5 in the assay filed under Rattus norvegicus [10].
Take `O=C(O)[C@@H]1CSC(C(O)C(O)C(O)CO)N1` (stereo in doubt; 1e): the No. of animals in the assay listed under Mus musculus [1] is 5; in the assay listed under Mus musculus [2], 3. Moreover, in the assay listed under Mus musculus [6], the No. of survivors is on record as 6. The Survival in the assay filed under Mus musculus [7] stood at 60%. For the same compound, the “[GSH]” value turned out to be 22.6 nmol/10^6 cells in the assay listed under Rattus norvegicus [8] and 58.3 nmol/10^6 cells in the assay listed under Rattus norvegicus [11]. The GSH level amounted to 1.6 in the assay listed under Rattus norvegicus [9] and 0.8 in the assay listed under Rattus norvegicus [10].
On to `O=C(O)[C@@H]1CSC(C(O)C(O)C(O)CO)N1` (stereo in doubt; 1c), for which the No. of animals is recorded as 9 in the assay filed under Mus musculus [1]; 0 in the assay filed under Mus musculus [2]; 0 in the assay filed under Mus musculus [3]; 0 in the assay listed under Mus musculus [4]; 1 in the assay listed under Mus musculus [5]. The compound further yielded a No. of survivors in the assay listed under Mus musculus [6] of 3. In addition, the Survival in the assay listed under Mus musculus [7] worked out at 30%. The “[GSH]” value is reported as 22.4 nmol/10^6 cells in the assay listed under Rattus norvegicus [8] and 45.9 nmol/10^6 cells in the assay listed under Rattus norvegicus [11]. Besides, the GSH level in the assay filed under Rattus norvegicus [9] is recorded as 1.3; in the assay filed under Rattus norvegicus [10], 0.6.
